Reference: ChEMBL document CHEMBL3875201, “Synthesis and in vitro antiviral evaluation of 4-substituted 3,4-dihydropyrimidinones” (Bioorg Med Chem Lett, 2017)

Tested on: not listed separately
Experiment: Cytotoxicity against human HeLa cells assessed as alterations in cell morphology by microscopic analysis
Format: toxicity, cell-based
Conditions: not given
In short: (§1)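 Compound added to subconfluent cell monolayers in 96-well plates together with virus (CPE reduction assay format); after 3–5 days incubation, cultures inspected by microscopy. MCC taken as compound concentration producing minimal alterations in cell morphology.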

**Q.** For `CCOC(=O)C1=C(C)NC(=O)NC1/C=C/c1ccccc1` (stereo not drawn), which MCC is on record?
**A.** ≥ 100 µM

**Q.** Which MCC does the source give for `CCOC(=O)C1=C(C)NC(=O)NC1C` (stereo not drawn) here?
**A.** > 100 µM

**Q.** Which MCC does the source give for `CCOC(=O)C1=C(C)NC(=O)NC1c1ccc(OC)cc1` (stereo not drawn) here?
**A.** > 100 µM

**Q.** Which MCC does the source give for `CCOC(=O)C1=C(C)NC(=O)NC1c1ccccc1Cl` (stereo not drawn) here?
**A.** > 100 µM

**Q.** For `CCOC(=O)C1=C(C)NC(=O)NC1c1ccc(Br)cc1` (stereo not drawn), which MCC is on record?
**A.** > 100 µM

**Q.** For `CCOC(=O)C1=C(C)NC(=O)NC1`, which MCC is on record?
**A.** > 100 µM

Tested on: Punta Toro virus
Experiment: Antiviral activity against Punta Toro virus infected in African green monkey Vero cells assessed as protection against virus-induced cytopathic effect measured after 3 to 5 days by microscopic analysis
Format: functional, cell-based
Conditions: not given

**Q.** Which EC50 does the source give for `NC(=O)c1ncn([C@@H]2O[C@H](CO)[C@@H](O)[C@H]2O)n1` [RIBAVIRIN] here?
**A.** 50 µM

**Q.** For `CCOC(=O)C1=C(C)NC(=O)NC1/C=C/c1ccccc1` (stereo not drawn), which EC50 is on record?
**A.** > 100 µM

**Q.** With `CCOC(=O)C1=C(C)NC(=O)NC1C` (stereo not drawn) as the compound, how does the EC50 read?
**A.** > 100 µM

**Q.** With `CCOC(=O)C1=C(C)NC(=O)NC1c1ccccc1Cl` (stereo not drawn) as the compound, how does the EC50 read?
**A.** > 100 µM

**Q.** Which EC50 does the source give for `COc1c(C)c2c(c(O)c1C/C=C(\C)CCC(=O)O)C(=O)OC2` [MYCOPHENOLIC ACID] here?
**A.** 20 µM

**Q.** For `CCOC(=O)C1=C(C)NC(=O)NC1`, which EC50 is on record?
**A.** > 100 µM

Tested on: not listed separately
Experiment: Cytotoxicity against MDCK cells assessed as alterations in cell morphology by microscopic analysis
Format: toxicity, cell-based, Canis lupus familiaris
Conditions: dog
In short: as §1

**Q.** For `CCOC(=O)C1=C(C)NC(=O)NC1/C=C/c1ccccc1` (stereo not drawn), which MCC is on record?
**A.** > 100 µM

**Q.** Which MCC does the source give for `CCOC(=O)C1=C(C)NC(=O)NC1C` (stereo not drawn) here?
**A.** > 100 µM

**Q.** For `CCOC(=O)C1=C(C)NC(=O)NC1c1ccc(OC)cc1` (stereo not drawn), which MCC is on record?
**A.** > 100 µM

**Q.** With `CCOC(=O)C1=C(C)NC(=O)NC1c1ccccc1Cl` (stereo not drawn) as the compound, how does the MCC read?
**A.** > 100 µM

**Q.** With `CCOC(=O)C1=C(C)NC(=O)NC1c1ccc(Br)cc1` (stereo not drawn) as the compound, how does the MCC read?
**A.** > 100 µM

**Q.** Which MCC does the source give for `CCOC(=O)C1=C(C)NC(=O)NC1` here?
**A.** > 100 µM

Tested on: not listed separately
Experiment: Cytotoxicity against African green monkey Vero cells assessed as alterations in cell morphology by microscopic analysis
Format: toxicity, cell-based
Conditions: chlorocebus sabaeus
In short: as §1

**Q.** Which MCC does the source give for `NC(=O)c1ncn([C@@H]2O[C@H](CO)[C@@H](O)[C@H]2O)n1` [RIBAVIRIN] here?
**A.** > 250 µM

**Q.** For `CCOC(=O)C1=C(C)NC(=O)NC1/C=C/c1ccccc1` (stereo not drawn), which MCC is on record?
**A.** 100 µM

**Q.** Which MCC does the source give for `CCOC(=O)C1=C(C)NC(=O)NC1C` (stereo not drawn) here?
**A.** > 100 µM

**Q.** Which MCC does the source give for `CCOC(=O)C1=C(C)NC(=O)NC1c1ccccc1Cl` (stereo not drawn) here?
**A.** > 100 µM

**Q.** For `COc1c(C)c2c(c(O)c1C/C=C(\C)CCC(=O)O)C(=O)OC2` [MYCOPHENOLIC ACID], which MCC is on record?
**A.** > 100 µM

**Q.** For `CCOC(=O)C1=C(C)NC(=O)NC1`, which MCC is on record?
**A.** > 100 µM

Tested on: not listed separately
Experiment: Cytotoxicity against HEL cells assessed as alterations in cell morphology by microscopic analysis
Format: toxicity, cell-based
Conditions: human
In short: as §1

**Q.** Which MCC does the source give for `CCOC(=O)C1=C(C)NC(=O)NC1/C=C/c1ccccc1` (stereo not drawn) here?
**A.** ≥ 100 µM

**Q.** Which MCC does the source give for `CCOC(=O)C1=C(C)NC(=O)NC1C` (stereo not drawn) here?
**A.** > 100 µM

**Q.** With `CCOC(=O)C1=C(C)NC(=O)NC1c1ccccc1Cl` (stereo not drawn) as the compound, how does the MCC read?
**A.** > 100 µM

**Q.** With `CCOC(=O)C1=C(C)NC(=O)NC1c1ccc(Br)cc1` (stereo not drawn) as the compound, how does the MCC read?
**A.** > 100 µM

**Q.** Which MCC does the source give for `CCOC(=O)C1=C(C)NC(=O)NC1` here?
**A.** > 100 µM

Tested on: Yellow fever virus
Experiment: Antiviral activity against Yellow fever virus infected in African green monkey Vero cells assessed as protection against virus-induced cytopathic effect measured after 3 to 5 days by microscopic analysis
Format: functional, cell-based
Conditions: not given

**Q.** With `CCOC(=O)C1=C(C)NC(=O)NC1/C=C/c1ccccc1` (stereo not drawn) as the compound, how does the EC50 read?
**A.** > 100 µM

**Q.** With `CCOC(=O)C1=C(C)NC(=O)NC1C` (stereo not drawn) as the compound, how does the EC50 read?
**A.** > 100 µM

**Q.** For `CCOC(=O)C1=C(C)NC(=O)NC1c1ccccc1Cl` (stereo not drawn), which EC50 is on record?
**A.** > 100 µM

**Q.** Which EC50 does the source give for `COc1c(C)c2c(c(O)c1C/C=C(\C)CCC(=O)O)C(=O)OC2` [MYCOPHENOLIC ACID] here?
**A.** 4 µM

**Q.** With `CCOC(=O)C1=C(C)NC(=O)NC1` as the compound, how does the EC50 read?
**A.** > 100 µM

Tested on: not listed separately
Experiment: Cytotoxicity against human MT4 cells by MTS cell viability assay
Format: toxicity, cell-based
Conditions: not given

**Q.** With `CCOC(=O)C1=C(C)NC(=O)NC1/C=C/c1ccccc1` (stereo not drawn) as the compound, how does the CC50 read?
**A.** > 125 µM

**Q.** Which CC50 does the source give for `CCOC(=O)C1=C(C)NC(=O)NC1C` (stereo not drawn) here?
**A.** > 125 µM

**Q.** Which CC50 does the source give for `CCOC(=O)C1=C(C)NC(=O)NC1c1ccccc1Cl` (stereo not drawn) here?
**A.** 96 µM

**Q.** Which CC50 does the source give for `CCOC(=O)C1=C(C)NC(=O)NC1` here?
**A.** > 125 µM

Tested on: Human alphaherpesvirus 3
Experiment: Antiviral activity against Varicella zoster virus infected in HEL cells assessed as protection against virus-induced cytopathic effect at 100 uM measured after 3 to 5 days by microscopic analysis
Format: functional, cell-based
Conditions: Human alphaherpesvirus 3, HEL
In short: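 HEL fibroblasts, subconfluent, were exposed to compound plus virus together. After 3–5 days CPE was scored microscopically as protection against virus-induced cell damage. EC50 is the concentration giving 50% protection; MCC is the concentration causing minimal morphology change by microscopy.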

**Q.** For `CCOC(=O)C1=C(C)NC(=O)NC1/C=C/c1ccccc1` (stereo not drawn), which EC50 is on record?
**A.** 57 µM

Tested on: not listed separately
Experiment: Cytotoxicity against cat CRFK cells assessed as by MTS cell viability assay
Format: toxicity, cell-based, Felis catus
Conditions: not given

**Q.** For `CCOC(=O)C1=C(C)NC(=O)NC1/C=C/c1ccccc1` (stereo not drawn), which CC50 is on record?
**A.** > 100 µM

**Q.** For `CCOC(=O)C1=C(C)NC(=O)NC1C` (stereo not drawn), which CC50 is on record?
**A.** > 100 µM

**Q.** For `CCOC(=O)C1=C(C)NC(=O)NC1c1ccccc1Cl` (stereo not drawn), which CC50 is on record?
**A.** > 100 µM

**Q.** With `CCOC(=O)C1=C(C)NC(=O)NC1` as the compound, how does the CC50 read?
**A.** > 100 µM

Tested on: Mammalian orthoreovirus 1
Experiment: Antiviral activity against Reovirus-1 infected in African green monkey Vero cells assessed as protection against virus-induced cytopathic effect measured after 3 to 5 days by microscopic analysis
Format: functional, cell-based
Conditions: Mammalian orthoreovirus 1, Vero

**Q.** Which EC50 does the source give for `NC(=O)c1ncn([C@@H]2O[C@H](CO)[C@@H](O)[C@H]2O)n1` [RIBAVIRIN] here?
**A.** > 250 µM

**Q.** For `CCOC(=O)C1=C(C)NC(=O)NC1/C=C/c1ccccc1` (stereo not drawn), which EC50 is on record?
**A.** > 100 µM

**Q.** Which EC50 does the source give for `CCOC(=O)C1=C(C)NC(=O)NC1C` (stereo not drawn) here?
**A.** > 100 µM

**Q.** Which EC50 does the source give for `CCOC(=O)C1=C(C)NC(=O)NC1c1ccc(OC)cc1` (stereo not drawn) here?
**A.** > 100 µM

**Q.** For `CCOC(=O)C1=C(C)NC(=O)NC1c1ccccc1Cl` (stereo not drawn), which EC50 is on record?
**A.** > 100 µM

**Q.** Which EC50 does the source give for `COc1c(C)c2c(c(O)c1C/C=C(\C)CCC(=O)O)C(=O)OC2` [MYCOPHENOLIC ACID] here?
**A.** 1.8 µM

**Q.** For `CCOC(=O)C1=C(C)NC(=O)NC1`, which EC50 is on record?
**A.** > 100 µM

Tested on: Coxsackievirus B4
Experiment: Antiviral activity against Coxsackie virus B4 infected in African green monkey Vero cells assessed as protection against virus-induced cytopathic effect measured after 3 to 5 days by microscopic analysis
Format: functional, cell-based
Conditions: Enterovirus B

**Q.** For `NC(=O)c1ncn([C@@H]2O[C@H](CO)[C@@H](O)[C@H]2O)n1` [RIBAVIRIN], which EC50 is on record?
**A.** > 250 µM

**Q.** Which EC50 does the source give for `CCOC(=O)C1=C(C)NC(=O)NC1/C=C/c1ccccc1` (stereo not drawn) here?
**A.** > 100 µM

**Q.** With `CCOC(=O)C1=C(C)NC(=O)NC1C` (stereo not drawn) as the compound, how does the EC50 read?
**A.** > 100 µM

**Q.** For `CCOC(=O)C1=C(C)NC(=O)NC1c1ccccc1Cl` (stereo not drawn), which EC50 is on record?
**A.** > 100 µM

**Q.** Which EC50 does the source give for `COc1c(C)c2c(c(O)c1C/C=C(\C)CCC(=O)O)C(=O)OC2` [MYCOPHENOLIC ACID] here?
**A.** > 250 µM

**Q.** Which EC50 does the source give for `CCOC(=O)C1=C(C)NC(=O)NC1` here?
**A.** > 100 µM

Tested on: Sindbis virus
Experiment: Antiviral activity against Sindbis virus infected in African green monkey Vero cells assessed as protection against virus-induced cytopathic effect measured after 3 to 5 days by microscopic analysis
Format: functional, cell-based
Conditions: not given

**Q.** Which EC50 does the source give for `NC(=O)c1ncn([C@@H]2O[C@H](CO)[C@@H](O)[C@H]2O)n1` [RIBAVIRIN] here?
**A.** > 250 µM

**Q.** Which EC50 does the source give for `CCOC(=O)C1=C(C)NC(=O)NC1/C=C/c1ccccc1` (stereo not drawn) here?
**A.** > 100 µM

**Q.** For `CCOC(=O)C1=C(C)NC(=O)NC1C` (stereo not drawn), which EC50 is on record?
**A.** > 100 µM

**Q.** With `CCOC(=O)C1=C(C)NC(=O)NC1c1ccccc1Cl` (stereo not drawn) as the compound, how does the EC50 read?
**A.** > 100 µM

**Q.** For `COc1c(C)c2c(c(O)c1C/C=C(\C)CCC(=O)O)C(=O)OC2` [MYCOPHENOLIC ACID], which EC50 is on record?
**A.** 4 µM

**Q.** For `CCOC(=O)C1=C(C)NC(=O)NC1`, which EC50 is on record?
**A.** > 100 µM

Tested on: Human respirovirus 3
Experiment: Antiviral activity against Para-influenza-3 virus infected in African green monkey Vero cells assessed as protection against virus-induced cytopathic effect measured after 3 to 5 days by microscopic analysis
Format: functional, cell-based
Conditions: Human respirovirus 3, Vero

**Q.** With `NC(=O)c1ncn([C@@H]2O[C@H](CO)[C@@H](O)[C@H]2O)n1` [RIBAVIRIN] as the compound, how does the EC50 read?
**A.** 112 µM

**Q.** With `CCOC(=O)C1=C(C)NC(=O)NC1/C=C/c1ccccc1` (stereo not drawn) as the compound, how does the EC50 read?
**A.** > 100 µM

**Q.** Which EC50 does the source give for `CCOC(=O)C1=C(C)NC(=O)NC1C` (stereo not drawn) here?
**A.** > 100 µM

**Q.** For `CCOC(=O)C1=C(C)NC(=O)NC1c1ccccc1Cl` (stereo not drawn), which EC50 is on record?
**A.** > 100 µM

**Q.** For `COc1c(C)c2c(c(O)c1C/C=C(\C)CCC(=O)O)C(=O)OC2` [MYCOPHENOLIC ACID], which EC50 is on record?
**A.** 0.8 µM

**Q.** For `CCOC(=O)C1=C(C)NC(=O)NC1`, which EC50 is on record?
**A.** > 100 µM
